Assay results collected from several papers.

| SMILES | method | matrix | time | pH | temperature | setting | solubility |
| --- | --- | --- | --- | --- | --- | --- | --- |
| Cn1cnc2ccc(Nc3c(F)ccc(NS(=O)(=O)N4CC(F)C4)c3Cl)c(Cl)c2c1=O |  | FaSSIF |  | pH 6.91 |  |  | 13 µg/mL |
| Cn1cncc1[C@@](N)(c1ccc(Cl)cc1)c1ccc2c(c1)c(-c1cccc(Cl)c1)cc(=O)n2C |  | simulated gastric fluid |  | pH 1.02 | 25 °C | acidic | > 3750 µg/mL |
| Cc1ccc(Cn2cc(C(=O)NN)c(=O)c3cc(Oc4ccccc4)ccc32)cc1 | shake flask | PBS | 24 h | pH 6.5 | 25 °C |  | < 5 µM |
| Cc1c(C(=O)O)ccc2c3n(nc12)[C@@H]1[C@H](C3)N(CC2CC2)[C@@]2(C(=O)Nc3cc(Cl)ccc32)[C@H]1c1cccc(Cl)c1F |  | FaSSIF |  |  |  |  | 50 µg/mL |
| Cc1cc(C)c2nc(-c3ccncc3)cc(C(=O)NCCCn3ccnc3)c2c1 |  | PBS |  |  |  |  | > 20 µM |
| CC(=Nc1ccc(N=Cc2ccc3[nH]cnc3c2)cc1)N(C)C | shake flask | PBS | 24 h | pH 7.4 | 25 °C |  | ~20 µg/mL |
| O=[N+]([O-])c1ccccc1/C=N/c1c(-c2ccccc2)nc2ccc(Cl)cn12 |  | aqueous buffer |  | pH 7 |  |  | < 1 µg/mL |
| CC(=Nc1ccc(N=Cc2cnccn2)cc1)N(C)C | shake flask | PBS | 24 h | pH 7.4 | 25 °C |  | ~20 µg/mL |
| N#C[C@@]12C[C@@H]1[C@@H](n1cnc3c(N[C@@H](C4CCC4)C4CC4)nc(I)nc31)[C@H](O)[C@@H]2O |  | aqueous buffer |  | pH 7.4 |  |  | 50 µg/mL |
| CC(C)[C@H](NC(=O)[C@H](Cc1cscn1)NC(=O)CCc1ccccc1)C(=O)N[C@@H](CCCNC(=N)N)C(=O)c1nc2ccccc2s1 |  | PBS | 90 min | pH 7.4 |  |  | > 10 µM |
| Cc1cccn2c(=O)c3cc(C(=O)N[C@@H](C)c4ccccc4)c(N)[n+](CCOCCO)c3nc12 |  | PBS |  |  |  |  | > 20 µM |
| O=[N+]([O-])c1ccc(/C=N/c2c(-c3ccccc3)nc3ccc(Cl)cn23)cc1 |  | aqueous buffer |  | pH 7 |  |  | 25 µg/mL |
